This is an account of results in PMC4445693 (Clinical Pharmacology : Advances and Applications, 2015).

By t½ is commonly meant the time in which the quantity being followed falls by half. As a reminder, the Tmax is the time at which the peak concentration occurs. The AUC(0-inf) is the area under the concentration-time curve extrapolated to infinity. A lower AUC(0-inf) goes with less exposure. A word on the Cmax: it is the maximum level reached in the sampled fluid or tissue. Usually MRT stands for a mean duration of stay, worked out from the concentration-time curve. Broadly, the half-life is how long it takes for the measured level to halve.

The conditions of data set [1]: cited from earlier work.
The conditions of data set [2]: human plasma; cited from earlier work.
The conditions of data set [3]: cited from earlier work; for AUC24 h in plasma: rat.
Data set [4] can be described thus: Single-dose plasma and skin-tissue pharmacokinetics of daptomycin in rats. In kind it is in vivo, rat. The method, boiled down: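 Rats (10 weeks), scalp depilated, sevoflurane-anaesthetised; test compound 10 mg/mL in saline s.c. Blood and 10×15 mm scalp skin sampled 1, 3, 5, 8, 12 h (3/time point); skin homogenised in 9 vol 1% phosphate buffer pH 6.0, extracted 4°C 18 h. Acetonitrile precipitation, mefenamic acid internal standard; C8 HPLC, UV 214 nm. Cmax/Tmax observed; AUC, MRT by trapezoidal rule; mean ± SD.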

[5] abbreviates: male, Wistar, rat, plasma, sc, 50 mg/kg, SD.

Like-named read-outs stand apart in the source and are kept apart here.

Consider `CCCCCCCCCC(=O)N[C@@H](Cc1c[nH]c2ccccc12)C(=O)N[C@H](CC(N)=O)C(=O)N[C@@H](CC(=O)O)C(=O)N[C@@H]1C(=O)NCC(=O)N[C@@H](CCCN)C(=O)N[C@@H](CC(=O)O)C(=O)N[C@H](C)C(=O)N[C@@H](CC(=O)O)C(=O)NCC(=O)N[C@H](CO)C(=O)N[C@@H]([C@H](C)CC(=O)O)C(=O)N[C@@H](CC(=O)c2ccccc2N)C(=O)O[C@@H]1C` [daptomycin], for which the “Protein binding in rat serum” value in data set [1] is 89.3%. Also, the “Plasma protein binding in humans” value in data set [2] is 92%. The t½ in data set [3] (rat plasma, previous studies) was 1.6 to 2.9 h. For the same molecule, in data set [3] (intraperitoneal dose of 30 mg/kg/day), the “AUC24 h in plasma” value was 558 µg·h/mL. Besides, the “AUC24 h in plasma” value in data set [3] (subcutaneous dose of 40 mg/kg/day) was 605 µg·h/mL. The Tmax skin tissue in data set [4] (male Wistar rats, single subcutaneous 50 mg/kg, skin tissue) turned out to be 3.0 h. Further, the Tmax in data set [4] (male, Wistar, rat, plasma, sc, 50 mg/kg) was found to be 3 h. In data set [4] (setting [5]), the AUC(0-inf) was 812 ± 31.9 µg·h/mL, the Cmax was 176 ± 6.3 µg/mL, the MRT was 2.28 ± 0.33 h and the half-life was 1.58 ± 0.23 h.
